High-throughput results from PubChem BioAssay.
RGS4 block = human RGS4 inhibition; HEK293 M3R/RGS4 inducible, Fluo-4 calcium flux; stronger effect = higher value; triggered by carbachol at its EC20; P49798; 310,000 compounds, 0.45% hits; B-score at 10 µM;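 active means B-score, a plate-corrected calcium signal, over three deviations above library mean, with baseline fluorescence within five deviations of library mean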;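 further: RGS4 expression induced by doxycycline in cells with stable M3 receptor; B-score is computed from the integrated fluorescence ratio over baseline after carbachol; higher B-score means a larger calcium signal and so more RGS4 inhibition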
Target sequence (P49798 whole entry, looked up): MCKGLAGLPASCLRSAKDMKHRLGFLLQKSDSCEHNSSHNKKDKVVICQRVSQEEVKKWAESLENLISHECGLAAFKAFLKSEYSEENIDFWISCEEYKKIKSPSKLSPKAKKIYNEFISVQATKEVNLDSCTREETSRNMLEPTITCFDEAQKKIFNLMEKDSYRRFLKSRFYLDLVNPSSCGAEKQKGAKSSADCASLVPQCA
RGS4 pot = RGS4 potentiation or activation. HEK293 M3R/inducible RGS4, carbachol calcium flux Fluo4; stronger effect = lower value. B-score at 10 µM. 310,000 compounds, 0.92% hits. AID 463111;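 active means B-score of the integrated calcium signal more than 4 SD below the library mean, with starting fluorescence not abnormally high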;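 further: negative B-score means reduced calcium response which marks RGS4 activation or potentiation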
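test system = HEK293 cells with stable M3R and inducible RGS4 | schedule = recording 10 s baseline at 1 Hz, 100 s post-agonist | technique = Fluo4-AM (2 µM) calcium-flux fluorescence, kinetic read | measure = Agonist-evoked peak-minus-minimum fluorescence over baseline, integrated ratio, B score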
MrgX1 antag = antagonists of human MrgX1 receptor; Q96LB2; MRGX1-HEK293 calcium flux, Fluo-4, BAM8-22 antagonism; stronger effect = lower value; B-score at 10 µM; 310,000 compounds, 1.3% hits;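 active means calcium-response B-score plate-corrected more than 3 library SD below zero, starting fluorescence within 5 deviations, no agonist response on first addition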;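 further: peak minus trough fluorescence over baseline after final BAM8-22 challenge near maximal dose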
Target sequence (Q96LB2 whole entry, looked up): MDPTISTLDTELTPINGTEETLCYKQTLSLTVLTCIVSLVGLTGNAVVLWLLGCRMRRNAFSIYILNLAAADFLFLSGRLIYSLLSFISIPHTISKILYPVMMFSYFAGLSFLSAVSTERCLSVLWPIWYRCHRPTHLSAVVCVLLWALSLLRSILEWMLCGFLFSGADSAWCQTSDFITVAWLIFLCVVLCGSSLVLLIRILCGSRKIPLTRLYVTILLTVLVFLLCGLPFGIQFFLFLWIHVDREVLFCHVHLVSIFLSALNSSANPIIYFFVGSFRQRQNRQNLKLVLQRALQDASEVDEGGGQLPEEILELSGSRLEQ
MrgX1 agonist = agonists of human MrgX1 receptor; B-score at 10 µM; MrgX1-HEK293 cells, Fluo-4 calcium fluorescence, agonist mode; stronger effect = higher value; Q96LB2; 310,000 compounds, 0.44% hits;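 active means calcium response B-score plate-corrected fluorescence ratio at least 3 library SD, with starting fluorescence B-score inside 5 SD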
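Assay system: MrgX1-expressing HEK293 cells / Amount: fifteen thousand cells per well / Doses: test compound in the initial addition of three / Timing: cells plated overnight, dye loaded 0.5 h 37 °C, 0.5 h room temperature / Technique: kinetic calcium dye fluorescence, Fluo-4 NW / Control set: positive and negative controls per plate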
MrgX1 PAM = allosterically activates human MrgX1 receptor signaling | B-score at 10 µM | AID 588675 | Q96LB2 | MrgX1-HEK293, Fluo-4 calcium flux, FDSS; stronger effect = higher value | 310,000 compounds, 0.63% hits;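 active means plate-corrected calcium response at least 3 library SD above typical, normal starting fluorescence, not activating the receptor alone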;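 further: compound read alongside a low EC10 to EC30 dose of BAM8-22 agonist; peak minus trough fluorescence over baseline measured at the second addition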
RGS4 block valid = validation of RGS4 inhibitors. shares compounds with RGS4 block. HEK293 M3R/RGS4, carbachol calcium Fluo-4 fluorescence; carbachol added at its EC20; 0 = buffer wells, 100 = carbachol control. calcium response, % at 10 µM. 1,700 compounds, 65% hits;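 active means duplicate-averaged calcium response above the buffer-only control mean plus 5 SD of those controls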;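 further: integrated fluorescence ratio F max minus min over baseline F0; higher response in RGS4-induced cells means RGS4 inhibition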
M3R Ca ctr = counter-screen for RGS4 inhibitors: effect in non-induced cells; shares compounds with RGS4 block; HEK293 M3R non-induced, carbachol calcium Fluo-4; submaximal (EC20) carbachol stimulus; buffer wells 0%, carbachol control wells 100%; activity (percent), % at 10 µM; 1,900 compounds, 20% hits; AID 493000; call rule not given here;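 further: RGS4 induction absent so cells express M3R without RGS4; higher means more calcium signal and flags a non-specific hit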
RGS4 inh ctr2 = second counter-screen for RGS4 inhibitors: non-induced cells without carbachol; 1,900 compounds, 22% hits; shares compounds with RGS4 block; HEK293 M3R/RGS4 non-induced, Fluo-4 calcium, no carbachol; normalised: buffer wells 0%, carbachol wells 100%; calcium response (agonist-mode artifact), % at 10 µM;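 active means duplicate-averaged calcium rise in uninduced cells above buffer wells' mean plus 5 SD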
The depositor's hits bear a star; i = inactive; / = no result shown. Only some compounds are listed: those with a hit (about 3.5% of all), similar ones and a draw of the others.

SMILES	RGS4 block	RGS4 pot	MrgX1 antag	MrgX1 agonist	MrgX1 PAM	RGS4 block valid	M3R Ca ctr	RGS4 inh ctr2
CSc1ccccc1NC(=O)CSCc1ccc(C)cc1	i	i	i	i	i	/	/	/
COc1ccccc1NC(=O)CSc1nc2ccccc2c(=O)n1CC1CCCO1 (stereo not drawn)	i	i	i	i	i	/	/	/
Cn1cc([N+](=O)[O-])c(C(=O)NCc2cc3cc(Cl)ccc3[nH]2)n1	i	i	i	i	i	/	/	/
O=C(/C=C/c1cccnc1)c1ccc(F)c(F)c1	21*	i	i	i	i	27%*	46%*	i
NS(=O)(=O)c1ccc(NC(=O)CSc2nnc(Cc3cccs3)n2-c2ccccc2)cc1	i	i	i	i	i	/	/	/
O=C(/C=C/c1ccco1)Nc1nc(-c2ccccn2)cs1	12*	i	i	i	i	22%*	i	i
COc1ccc(NC(=S)N2CCN(Cc3ccccc3)CC2)cc1	i	i	i	i	i	/	/	/
O=c1[nH][nH]c(-c2ccccc2O)c1C(C[N+](=O)[O-])c1ccccc1 (stereo not drawn)	i	i	i	i	i	i	i	i
CCOC(=O)C1=C(CN2CCCCC2)NC(=O)NC1c1cc(C)ccc1C (stereo not drawn)	i	i	i	i	i	/	/	/
CC1CCC2C(=O)N(c3ccc(C(=O)Oc4cccc5cccnc45)cc3)C(=O)C2C1 (stereo not drawn)	5.2*	i	i	i	i	25%*	i	i
O=S(=O)(/N=C(/Sc1ccccc1)c1ccccc1)c1ccccc1	13*	i	i	i	i	16%*	i	22%*
Cc1[nH]n(-c2ccccc2)c(=O)c1C(C[N+](=O)[O-])c1ccc(F)cc1 (stereo not drawn)	i	i	i	i	i	/	i	7.5%*
O=c1c2ccccc2[nH]c2ccccc12	i	i	i	i	i	/	/	/
CCOCCCNC(=O)CN1C(=O)COc2ccc(S(=O)(=O)N3CCOCC3)cc21	27*	i	i	i	i	6.5%*	i	i
Cc1ccc(/C=C/c2nc3ccccc3[nH]2)o1	14*	i	i	i	i	i	i	i
O=C1/C(=C/c2cccnc2)Sc2ccccc21	7.9*	i	i	47*	i	42%*	46%*	32%*
COc1ccc(NS(=O)(=O)c2cc(NC(=O)CCSc3ccccc3)ccc2OC)cc1	i	i	i	i	i	/	/	/
O=C(c1ccc(S(=O)(=O)N2CCc3ccccc3C2)cc1)N1CCCCC1	i	i	i	i	i	/	/	/
c1ccc(-c2csc(Nc3ccccn3)n2)cc1	i	i	i	i	i	i	i	i
CC(C)c1cc(O)c(-c2ccccc2)c(=O)n1-c1ccc(Cl)cc1	i	i	i	i	i	/	/	/
N#Cc1nc(-c2cccc3ccccc23)oc1NCCN1CCCCC1	i	i	i	i	i	/	/	/
C=CCNC(=O)c1ccc(C2SCC(=O)N2Cc2ccccc2)cc1 (stereo not drawn)	i	i	i	i	i	/	/	/
Cc1ccc2cc(CN(C(=O)c3ccco3)c3ccccc3C)c(=O)[nH]c2c1	i	i	i	i	i	i	i	i
COC(=O)c1ccccc1NC=C1C(=O)OC2(CCCCC2)OC1=O	i	i	i	i	i	/	/	/
Cc1noc(NS(=O)(=O)c2ccc(N/C=C\C(=O)c3ccc(F)cc3)cc2)c1C	i	i	i	i	i	/	36%*	i
SMILES	RGS4 block	RGS4 pot	MrgX1 antag	MrgX1 agonist	MrgX1 PAM	RGS4 block valid	M3R Ca ctr	RGS4 inh ctr2
CCN(Cc1ccccc1)C(c1cccs1)c1nnnn1C1CCCCC1 (stereo not drawn)	i	i	i	i	i	/	/	/
COCCCNC(=O)c1ccc2nc(Cc3ccc(OC)cc3)oc2c1	i	i	i	i	i	/	/	/
CCCCn1c(SCC(=O)Nc2cc(C)on2)nc2c1c(=O)n(C)c(=O)n2C	i	i	i	i	i	/	/	/
O=C(CCc1nnc(CCCCc2ccccc2)o1)NCCn1cccn1	i	i	i	i	i	/	/	/
O=C(N/N=C/c1c[nH]c2ccccc12)c1cc(-c2ccc(-c3ccccc3)cc2)n[nH]1	i	i	i	i	i	/	/	/
O=C(Nc1ccc(S(=O)(=O)Nc2cnc3ccccc3n2)cc1)c1ccc(Cl)c([N+](=O)[O-])c1	8.9*	i	i	i	17*	14%*	56%*	i
CCSc1nc(N)c(C#N)c(-c2ccco2)c1C#N	6.5*	i	i	i	i	7.0%*	i	i
COc1ccc(C(=O)NC(=S)Nc2ccccc2F)cc1	i	i	i	i	i	/	/	/
CCOCCCNC(=O)CN1C(=O)COc2ccc(S(=O)(=O)N3CC(C)CC(C)C3)cc21 (stereo not drawn)	i	i	i	i	i	/	/	/
COc1ccc(C(c2c(C)[nH]n(-c3ccccc3)c2=O)c2c(C)[nH]n(-c3ccccc3)c2=O)cc1OC	i	i	i	i	i	/	i	i
CSCCC(NS(=O)(=O)c1ccc(C)cc1)C(=O)NC1CCCCCC1 (stereo not drawn)	i	i	i	i	i	/	i	i
COC(=O)Nc1cc(C(=O)c2ccc(Cl)cc2Cl)c[nH]1	i	i	i	i	i	/	/	/
CN(Cc1ccccn1)C(=O)CC1C(=O)NCCN1Cc1ccc(F)cc1Cl (stereo not drawn)	i	i	i	i	i	i	i	14%*
CC1(C)Cc2c(c(-c3ccccc3)[nH]c(=O)c2C#N)CO1	i	i	i	i	i	/	/	/
CCc1cc(=O)n2c([nH]c3ccccc32)c1C#N	i	i	i	i	i	/	/	/
Cc1cc2nc(CS)[nH]c2cc1C	5.9*	i	i	i	i	28%*	i	i
